Results from different studies.
PBRM1 bromodomain: Protein polybromo-1, bromodomain (PBRM1, Homo sapiens, UniProt Q86U86)
PBRM1 BD2: Protein polybromo-1, BD2 (PBRM1, Homo sapiens, UniProt Q86U86)
BRD2 BD1: Bromodomain-containing protein 2, BD1 (BRD2, Homo sapiens, UniProt P25440)
Abl1: Tyrosine-protein kinase ABL1 (Abl1, Mus musculus, UniProt P00520)
CSNK1A1L: Casein kinase I isoform alpha-like (CSNK1A1L, Homo sapiens, UniProt Q8N752)

SMILES | target | assay | system | setting | measurement | result
CCC(/C=C1\CCn2c1nc(=O)c1c(Cl)c(Cl)ccc12)CC | PBRM1 bromodomain | thermal stability, DSF | – | 100 µM | ΔTm | 2.23 °C
C[S+]([O-])c1ccc(-c2nc(-c3ccncc3)c(-c3ccc(F)cc3)[nH]2)cc1 (stereo not drawn) | Protein polybromo-1, BD1 (PBRM1, Homo sapiens, UniProt Q86U86) | thermal stability, DSF | – | 10 µM | ΔTm | 0.28 °C
CCC(CC)CC1CCn2c1nc(=O)c1c(Cl)cccc12 (racemic) | PBRM1 BD2 | thermal stability, DSF | – | 100 µM | ΔTm | 2.66 °C
Cc1cnc(Nc2ccc(OCCN3CCCC3)cc2)nc1Nc1cccc(S(=O)(=O)NC(C)(C)C)c1 | PBRM1 BD2 | thermal stability, DSF | – | 10 µM | ΔTm | 0.23 °C
O=C(O)c1cccc(NC(c2ccccc2)c2ccc3ccccc3c2O)c1 (stereo not drawn) | CAAX prenyl protease 2 (Homo sapiens, UniProt Q9Y256) | enzyme activity, inhibitor | – | 10 µM | remaining activity | < 40%
Oc1ccc(-c2nc(-c3ccncc3)c(-c3ccc(F)cc3)[nH]2)cc1 | BRD2 BD1 | thermal stability, DSF | – | 10 µM | ΔTm | 1.18 °C
CN(C)C1CCN(CC#Cc2nn(C3CCCC3)c3nc(NCc4ccccc4)ncc23)C1 (stereo not drawn) | Insulin receptor (INSR, Homo sapiens, UniProt P06213) | enzyme activity, inhibitor, FRET | – | 10 µM | inhibition | 31%
O=c1nc2n(c3cccc(Cl)c13)CC/C2=C\c1ccccc1 | PBRM1 BD2 | thermal stability, DSF | – | 100 µM | ΔTm | -6.11 °C
Cc1cnc(NC2CCOCC2)nc1-n1cnc(C(=O)NC(CN)c2cc(F)cc(Cl)c2)c1 (stereo not drawn) | Abl1 | enzyme activity, inhibitor, radiometric | – | 1 µM | remaining activity | 99%
Cc1cc2c(cc1N1C(=O)c3cccc4c(Cl)ccc(c34)C1=O)n(C)c(=O)n2C | BRD2 BD1 | thermal stability, DSF | – | 10 µM | ΔTm | 0.3 °C
CC/C=C1\CCn2c1nc(=O)c1c(Cl)cccc12 | PBRM1 bromodomain | thermal stability, DSF | – | 100 µM | ΔTm | 5.03 °C
Cc1ccc(C(=O)Nc2ccc(CN3CCN(C)CC3)c(C(F)(F)F)c2)cc1C#Cc1cnc2cccnn12 | CSNK1A1L | enzyme activity | – | 23.5 nM | remaining activity | 100%
Nc1ncnc2occ(-c3ccc(NC(=O)Nc4cc(C(F)(F)F)ccc4F)cc3)c12 | CSNK1A1L | cell-free assay | – | 20 µM | remaining signal | 39%
CC(C)(O)[C@H]1CC[C@H](Nc2ccc3ncc(-c4cccc(C(F)(F)F)c4)n3n2)CC1 | Serine/threonine-protein kinase N3 (PKN3, Homo sapiens, UniProt Q6P5Z2) | enzyme activity, inhibitor | – | 1 µM | remaining activity | 40.2%
NS(=O)(=O)c1ccc(Nc2nc(-c3ccc(F)cc3)c3ccccc3n2)cc1 | Bromodomain-containing protein 2, BD2 (BRD2, Homo sapiens, UniProt P25440) | binding, competition with immobilised ligand | – | 1 µM | remaining binding | 10%
CCC/C=C1\CCn2c1nc(=O)c1c(Cl)cccc12 | PBRM1 BD2 | thermal stability, DSF | – | 100 µM | ΔTm | 3.03 °C
CCCOc1ccc(OC)c(F)c1C(=O)c1ccc(C(=O)N[C@@H]2CNC[C@H]2NC(=O)c2ccc3[nH]ncc3c2)cc1 | Abl1 | enzyme activity, inhibitor | – | 10 µM | remaining activity | 63%
CC(C)(C)C/C=C1\CCn2c1nc(=O)c1c(Cl)cccc12 | PBRM1 BD2 | thermal stability, DSF | – | 100 µM | ΔTm | 4.96 °C
CCC1=C[C@@H]2CN(C1)Cc1c([nH]c3ccccc13)[C@@](C(=O)OC)(c1cc3c(cc1OC)N(C)[C@H]1[C@@](O)(C(=O)OC)[C@H](OC(C)=O)[C@]4(CC)C=CCN5CC[C@]31[C@@H]54)C2 | Organic cation/carnitine transporter 2 (SLC22A5, Homo sapiens, UniProt O76082) | transporter uptake, inhibitor | HEK293 | 100 µM | remaining activity | 15.3%
CCC(/C=C1\CCn2c1nc(=O)c1ccc(O)cc12)CC | PBRM1 bromodomain | thermal stability, DSF | – | 100 µM | ΔTm | -0.42 °C
CCCCCCN1CCCn2c1nc1c2c(=O)n(C)c(=O)n1C | Adenosine receptor A2b (ADORA2B, Homo sapiens, UniProt P29275) | ligand displacement, radioligand | – | 10 µM, cell membranes | inhibition | 9%
